PostGolgi yeast: phenotypic screen on post-Golgi transport, primary screen | post-Golgi transport phenotypic cell assay | inhibition, % at 10 µM | 0.9% of 98,000 active | AID 739, 2007;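 further: yeast cells grown in 1536-well plates; yeast grown about 18 h at 30C before absorbance read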
Ecoli WT expand: growth inhibitors of wild-type E. coli, primary screen, strain BW25113, expanded library, OD600. OD600 absorbance. growth inhibition, % at 100 µM. 0.15% of 98,000 active;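 active means growth inhibition above about 50% at one test dose, limit read from the data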;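 further: growth measured after 20 h incubation at 37 °C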
hDAT+cocaine: changed hDAT dopamine uptake under cocaine IC80, either direction, primary screen, cocaine antagonist project, cell-based, LLC-PK1 hDAT, [14C]-dopamine uptake, MLSMR. AID 449768, 2010. B-score at 10 µM. Sodium-dependent dopamine transporter (Homo sapiens), Q01959. LLC-PK1 hDAT cells, [14C]-dopamine uptake with cocaine IC80; actives deviate in either direction. 1.3% of 110,000 active;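 active means Z score or B-score, a plate-position-corrected score, falls beyond the plate's 99.7% confidence bounds, in either direction; inactive means both scores lie inside the 99.7% bounds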;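 further: scored against the spread of the other compound wells on the same plate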
Target sequence (Q01959 whole entry, looked up): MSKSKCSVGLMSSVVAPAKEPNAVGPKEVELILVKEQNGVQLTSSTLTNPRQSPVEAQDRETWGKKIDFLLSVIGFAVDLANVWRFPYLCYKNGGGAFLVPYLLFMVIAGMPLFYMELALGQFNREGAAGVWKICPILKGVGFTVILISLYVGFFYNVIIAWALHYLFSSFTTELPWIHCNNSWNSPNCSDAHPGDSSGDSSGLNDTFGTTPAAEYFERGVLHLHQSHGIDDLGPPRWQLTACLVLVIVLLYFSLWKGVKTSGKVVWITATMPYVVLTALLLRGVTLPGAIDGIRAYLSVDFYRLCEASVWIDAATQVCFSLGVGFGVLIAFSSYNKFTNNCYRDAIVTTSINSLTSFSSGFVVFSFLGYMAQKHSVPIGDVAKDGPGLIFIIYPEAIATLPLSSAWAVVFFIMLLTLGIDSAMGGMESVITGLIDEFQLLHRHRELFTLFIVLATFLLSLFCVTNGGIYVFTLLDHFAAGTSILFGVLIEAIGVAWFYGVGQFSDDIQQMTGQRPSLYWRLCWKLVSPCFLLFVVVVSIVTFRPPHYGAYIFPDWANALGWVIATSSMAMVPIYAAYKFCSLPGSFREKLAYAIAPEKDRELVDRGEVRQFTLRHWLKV
D1 allo mod: D1 CRE-luciferase signal change, two-sided – cell-based, HEK293 D1, dopamine EC30, D1 allosteric modulator project, primary screen; D(1A) dopamine receptor (Homo sapiens), P21728; B-score at 10 µM; dopamine EC30 potentiation; actives deviate in either direction; 5.9% of 58,000 active; AID 641, 2007;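 active means luminescence count or its row- and column-corrected plate score outside the 99.7% band of the plate's sample wells, on either side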
PostGolgi ctrl: growth inhibition of yeast control strain, primary screen, counter-screen for post-Golgi transport modulator project; AID 738, 2007; inhibition, % at 10 µM; 5% of 98,000 active; efflux-deficient yeast background strain, growth absorbance A615, 16 h
tolC growth inh: growth inhibitors of E. coli tolC mutant, primary screen, strain BW25113 ΔtolC::kan, 384-well; OD615; growth inhibition, % at 10 µM (by protocol); 2.2% of 65,000 active;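 active means growth inhibition at or above a cutoff equal to the mean over every tested compound plus 3 SD, cut at about 60% in these data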;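 further: growth measured after 20 h incubation at 37 °C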
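test system = E. coli BW25113 ΔtolC::kan bacteria | medium = LB with kanamycin 50 µg/mL | signal = OD at 615 nm | schedule = 37 °C, 20 h exposure | evaluation = % inhibition of E. coli growth | compound dosing = one dose of 10 µM final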
D1 mod confirm: D1 receptor positive allosteric modulators, retest, confirmation, cell-based, HEK293 D1, CRE-luciferase, duplicate; shares compounds with D1 allo mod; dopamine EC30 potentiation; active compounds read high; luminescence at 10 µM; 88% of 2,200 active;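 active means luminescence in either of two replicates above the same-plate mean plus 3 SD of the low-dose dopamine control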
D1 no dopamine: D1 receptor agonism without dopamine, confirmation, mechanism study for D1 allosteric modulator project, cell-based, HEK293 D1, CRE-luciferase, secondary assay 1. shares compounds with D1 allo mod. luminescence, no dopamine; active compounds read high. luminescence at 10 µM. 0.8% of 1,900 active; in the data active means luminescence above about 3900
Isoprot counter: isoproterenol response counter-screen activity for D1 modulators | shares compounds with D1 allo mod | HEK293 D1 CRE-luciferase, isoproterenol EC30 counter-screen | calls only at 10 µM | 63% of 2,200 active;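 active means luminescence in either replicate above plate mean of wells with a partly effective reference agonist dose plus 3 SD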;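 further: isoproterenol raises cAMP through native beta-adrenoceptor Gs so signal bypasses D1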
Active calls of the source: *; i = inactive; . = no result shown; + = active, no number. Shown are actives, neighbours in structure and some others; about 9.3% of the full set was active somewhere. Unless noted, no stated cut-off is given here; in the data, active means inhibition above about 30%; inactive means the rest.

SMILES	PostGolgi yeast	Ecoli WT expand	hDAT+cocaine	D1 allo mod	PostGolgi ctrl	tolC growth inh	D1 mod confirm	D1 no dopamine	Isoprot counter
Cc1ccc(-c2cc(C(F)F)nc(NCC3CCCO3)n2)cc1 (stereo not drawn)	7	2	1.3	3.3*	32*	17	14888*	.	+
CCOC(=O)/C(C#N)=C1/C=CN(c2ccccc2)C=N1	-2	4	0.44	-1.3	9	-3	.	.	.
CC1(C)Cc2c(C#N)c(SCCC#N)nc(N3CCOCC3)c2CS1	13	5	1.6	5.5*	9	2	12904*	1588	+
CCO[C@H]1OC(C(=O)N2CCN(C)CC2)=C[C@@H](C)[C@@H]1CCCO	.	.	-0.62	.	.	.	.	.	.
Clc1ccc(C2=Nn3c(nnc3-c3n[nH]c4c3CCC4)SC2)cc1Cl	14	11	0.4	9.4*	38*	99*	6068*	1632	+
CC(=O)c1cc(C#N)c(SCc2ccncc2)nc1C	2	4	-0.16	5.6*	4	16	8540*	1916	i
COC(=O)[C@@H]1C[C@@]2(O)[C@@H](O)[C@@H](O)[C@@H](O)C[C@H]2N1Cc1ccc(Cl)cc1	.	.	-0.15	.	.	.	.	.	.
CCN(CC)S(=O)(=O)c1cccc(-c2nnc(SCCOc3ccccc3)o2)c1	-6	-32	0.28	14*	12	24	5768	1568	i
O=C(Nc1ccc(Cl)cc1C(=O)Nc1ccncc1)c1ccco1	18	5	-0.35	8.7*	25	16	11616*	.	+
COc1ccc(CCNC(=O)c2cccnc2)cc1OC	-4	-2	0.099	3.4*	2	3	6704	1660	i
C=CCN1C(=O)/C(=C2\SC(N3CCOCC3)=NC2=O)c2cc(Br)ccc21	26	1	-0.33	9*	9	19	17804*	1580	+
Cc1ccc(-n2c(SCC(=O)OC(C)C)nnc2-c2cnccn2)cc1	-6	3	0.00012	4.6*	7	-4	8068*	1636	i
CC(=O)Oc1ccc(OC(C)=O)c(SCCCCCN2CCOCC2)c1	6	-1	-2.2	.	6	.	.	.	.
CCOC(=O)c1c(NS(C)(=O)=O)sc2c1CCC(C)C2 (stereo not drawn)	-3	-6	-0.19	9.2*	32*	12	13356*	1660	+
Cc1cccc(-c2nnc3n2N=C(c2ccccc2Br)CS3)c1	5	-7	0.83	8.1*	29	36	17404*	1544	+
COc1ccc(-c2coc3cc(O)cc(O)c3c2=O)cc1	.	.	1.3	6.2*	.	6	9820*	1216	i
NC(=O)[C@@H]1CCNc2c(I)cc([N+](=O)[O-])cc2C(=O)N[C@@H](CCC(=O)O)C(=O)N[C@@H](CO)C(=O)N1	.	.	0.42	.	.	.	.	.	.
O=C(Cc1ccccc1)Nc1nc(-c2cccs2)cs1	-8	2	-0.63	0.89	-1	40	.	.	.
COC(=O)c1ccc(S(=O)(=O)c2ccccc2)c(N)c1	-1	4	-0.84	.	9	.	.	.	.
CCn1c2ccccc2c2cc(N)ccc21	2	8	0.0029	-0.0012	11	-4	.	.	.
COc1ccc(CN(Cc2cccnc2)S(=O)(=O)c2ccc(-n3cnnn3)c(C)c2)cc1OC	12	2	0.25	3.7*	1	.	7956*	1480	i
c1ccc2c3c([nH]c2c1)-c1[nH]ncc1CC3	-3	30	1.2	0.19	1	7	.	.	.
COc1ccc(NC(=O)c2cccs2)cc1NC(=O)c1ccco1	-2	-4	1.5	.	2	.	.	.	.
C#CCOCCOCCOCCNc1nc(N2CCOCC2)nc(N2CCN(C(=O)[C@H](CCC(=O)O)n3cc(C(N)Cc4ccc(O)cc4)nn3)CC2)n1 (stereo partly drawn)	.	.	-0.9	.	.	.	.	.	.
Oc1ccc(Nc2nc(N3CCCC3)c3ccccc3n2)cc1	15	-1	0.076	-2.5	-2	33	.	.	.
SMILES	PostGolgi yeast	Ecoli WT expand	hDAT+cocaine	D1 allo mod	PostGolgi ctrl	tolC growth inh	D1 mod confirm	D1 no dopamine	Isoprot counter
CCSc1cnc(-c2ccccc2)n1CC	-4	12	-0.27	4.5*	3	13	8832*	1620	i
CCCCn1c(SCC(=O)N2CCOCC2)nnc1-c1cccs1	-1	3	0.42	1.9	3	-20	.	.	.
COc1ccc(-c2nn3c(-c4ccccc4)nnc3s2)cc1	9	-5	0.31	5.5*	29	14	11796*	1844	+
CC(=O)N1CCN(c2ccc(NC(=O)COc3ccc(Cl)cc3Cl)cc2)CC1	7	-14	0.51	-0.46	-5	0	.	.	.
CCOc1cc(N2CCOCC2)c(OCC)cc1NC(=O)CN1C(=O)NC2(CCc3ccccc32)C1=O (stereo not drawn)	0	9	0.1	.	4	.	.	.	.
CCCn1c2ccccc2c2nnc(SCC(=O)Nc3ncccn3)nc21	2	7	0.9	20*	4	1	22748*	1692	+
Cc1nn(-c2ccccc2)c(OC(=O)c2cccs2)c1S(=O)(=O)c1ccc([N+](=O)[O-])cc1	-2	-4	-0.66	.	-4	.	.	.	.
Cc1scc(C(=O)N/N=C/c2ccc(OCC(C)C)cc2)c1C	3	-6	0.012	.	26	.	.	.	.
COc1ccc(C(c2sc3ncnn3c2O)N2CCN(c3ccccc3F)CC2)cc1OC (stereo not drawn)	-7	1	1.6	4.8*	-2	18	14444*	1744	+
COc1nc(N2CCOCC2)nc(-n2cccc2)n1	-11	-3	-1.3	17*	8	-12	12956*	1432	+

Bioassay records (PubChem BioAssay)
